# Data as given in publication PMC5217871 (Journal of Diabetes Investigation, 2016).
# “Also recorded” adds a separate entry of the source. Where two headings read alike, the source gives them in different places.
# Experiments:
# [1] = cited from earlier work
# [2] = format: in vivo, healthy Japanese men; conditions: for Accumulation ratio (day 15/day 1) AUC0–168h / Accumulation ratio (day 15/day 1) Cmax / Accumulation ratio (day 15/day 1) Ctrough: geometric mean ratio (90% CI)
# Summary of the method: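 Blood went into dipotassium-EDTA tubes, was spun 10 min at 1000–1300 g, and plasma was frozen at −20°C. Assay was online-extraction turbulent-flow LC, LLOQ 1.0 ng/mL. Accumulation was the day 15/day 1 geometric mean ratio, computed on the log scale with CIs. For the food comparison, 10 mg single doses were given after a ≥10-h fast or after a 411-kcal Japanese breakfast finished 10 min predose.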
# OCT2 = conditions: no reference given; cited from earlier work
# Urine pharmacokinetics = format: in vivo, healthy Japanese men; conditions: male, human, 50 mg
# Summary of the method: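 After the 50 mg once-weekly dose on day 15, urine was collected predose (day 1) and at intervals up to 168 h. Tween 20 was added to 0.2% final and samples were stored at −20°C. The assay was LC online extraction, LLOQ 40 ng/mL. Amount excreted was the sum of concentration × volume per interval, fraction excreted was amount/dose, and renal clearance was amount/AUC0–168h.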
# OAT1 = conditions: no reference given; cited from earlier work
# [3] = no reference given; cited from earlier work
# [4] = concentration range for 50 mg q.w. dosing; ref unpubl. data; cited from earlier work
# plasma DPP‐4 activity [5] = molecular target: T1, plasma DPP‐4 activity (Homo sapiens, UniProt P27487); format: in vivo, healthy Japanese men; conditions: pharmacokinetic/pharmacodynamic Emax model
# Summary of the method: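 For each participant, percent inhibition of plasma DPP-4 activity (chromogenic glycyl-prolyl-paranitroanilide substrate, 390 nm) was paired with plasma drug concentration after single oral doses. A population three-parameter Emax model (Emax, EC50, Hill slope) was fitted, and the 80% effective concentration was derived from it.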
# [6] = tested on: active glucagon‐like peptide‐1; conditions: healthy males; earlier study; cited from earlier work
# plasma DPP‐4 activity [7] = molecular target: T1, plasma DPP‐4 activity; experiment: Percent inhibition of plasma DPP-4 activity from baseline; format: in vivo, healthy Japanese men; conditions: for DPP-4 percent inhibition from baseline, LS mean (95% CI) / DPP-4 percent inhibition, difference from placebo, difference in LS means (90% CI): 168 h post-dose
# Summary of the method: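 Healthy men received 1–50 mg orally once weekly for 3 weeks. Blood was drawn predose and at set times on days 1 and 15; 4-h and 24-h samples preceded meals. EDTA plasma was incubated with glycyl-prolyl-paranitroanilide, and the absorbance rise at 390 nm was read from 4 to 14 min (LOQ 0.6 mOD/min). Inhibition was taken versus pretreatment and analysed by a log-scale mixed model (treatment, day, interaction; participant random).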
# OAT3 = conditions: no reference given; cited from earlier work
# [8] = Safety and tolerability assessments; format: in vivo, healthy Japanese men
# Summary of the method: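 Part 1 used single doses of 5–100 mg and part 2 used 1–50 mg once weekly for 3 weeks, each with placebo. Adverse events were recorded throughout and rated for intensity, duration, severity, outcome and drug relationship. Vital signs, physical and neurological exams, 12-lead ECGs, laboratory tests and glucometer readings were taken predose, post-dose and post-study. Events were tabulated by dose, with change-from-baseline summaries.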
# [9] = multiple dose 1 mg q.w., day 15
# [10] = multiple dose 10 mg q.w., day 15
# [11] = multiple dose 25 mg q.w., day 15
# [12] = multiple dose 50 mg q.w., day 15
# [13] = single 5–100 mg and multiple 1–50 mg q.w. doses
# [14] = single 5–100 mg and multiple 1–50 mg q.w. doses, listed as Omarigliptin
# T1 sequence (P27487 39-766): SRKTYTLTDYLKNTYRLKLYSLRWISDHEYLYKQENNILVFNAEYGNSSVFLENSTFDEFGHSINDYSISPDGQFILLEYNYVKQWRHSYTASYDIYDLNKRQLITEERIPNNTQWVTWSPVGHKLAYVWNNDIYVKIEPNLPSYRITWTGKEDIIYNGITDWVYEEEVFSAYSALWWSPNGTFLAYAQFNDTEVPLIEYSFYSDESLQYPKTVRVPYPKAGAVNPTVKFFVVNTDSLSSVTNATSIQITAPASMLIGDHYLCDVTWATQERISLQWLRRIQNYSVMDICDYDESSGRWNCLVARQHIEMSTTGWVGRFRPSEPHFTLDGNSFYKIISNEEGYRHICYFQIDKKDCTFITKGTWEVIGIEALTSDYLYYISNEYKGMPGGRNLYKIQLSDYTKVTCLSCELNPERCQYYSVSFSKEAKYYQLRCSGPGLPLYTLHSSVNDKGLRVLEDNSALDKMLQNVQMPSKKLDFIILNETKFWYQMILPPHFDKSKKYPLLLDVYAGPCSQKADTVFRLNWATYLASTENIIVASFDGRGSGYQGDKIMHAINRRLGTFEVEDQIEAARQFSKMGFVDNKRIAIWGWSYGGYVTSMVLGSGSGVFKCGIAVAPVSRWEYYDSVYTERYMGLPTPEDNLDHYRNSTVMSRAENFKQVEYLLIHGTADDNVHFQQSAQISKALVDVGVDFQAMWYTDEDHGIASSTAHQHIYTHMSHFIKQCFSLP
smiles,measurement,setting,value
Cn1c(=O)cc(N2CCC[C@@H](N)C2)n(Cc2cc(F)ccc2C#N)c1=O [trelagliptin],renal clearance compared with typical glomerular filtration rates,[1],higher renal clearance than typical glomerular filtration rates
Cn1c(=O)cc(N2CCC[C@@H](N)C2)n(Cc2ccccc2C#N)c1=O [alogliptin],renal clearance compared with typical glomerular filtration rates,[1],higher renal clearance than typical glomerular filtration rates
N[C@@H](CC(=O)N1CCn2c(nnc2C(F)(F)F)C1)Cc1cc(F)c(F)cc1F [sitagliptin],renal clearance compared with typical glomerular filtration rates,[1],higher renal clearance than typical glomerular filtration rates
CS(=O)(=O)n1cc2c(n1)CN([C@H]1CO[C@H](c3cc(F)ccc3F)[C@@H](N)C1)C2 [omarigliptin],Accumulation ratio (day 15/day 1) AUC0–168h,[2]; 1 mg q.w. for 3 weeks,1.35 (1.27–1.44)
same,Accumulation ratio (day 15/day 1) Cmax,[2]; 1 mg q.w. for 3 weeks,1.36 (1.13–1.63)
same,Accumulation ratio (day 15/day 1) Ctrough,[2]; 1 mg q.w. for 3 weeks,1.24 (1.06–1.44)
same,Accumulation ratio (day 15/day 1) AUC0–168h,[2]; 10 mg q.w. for 3 weeks,1.09 (1.04–1.15)
same,Accumulation ratio (day 15/day 1) Cmax,[2]; 10 mg q.w. for 3 weeks,1.18 (1.00–1.38)
same,Accumulation ratio (day 15/day 1) Ctrough,[2]; 10 mg q.w. for 3 weeks,0.97 (0.86–1.10)
same,effect of food on pharmacokinetics,[2]; 10 mg single dose with Japanese standard breakfast,did not meaningfully alter the pharmacokinetics
same,Accumulation ratio (day 15/day 1) AUC0–168h,[2]; 25 mg q.w. for 3 weeks,1.05 (1.00–1.11)
same,Accumulation ratio (day 15/day 1) Cmax,[2]; 25 mg q.w. for 3 weeks,0.87 (0.75–1.02)
same,Accumulation ratio (day 15/day 1) Ctrough,[2]; 25 mg q.w. for 3 weeks,1.11 (0.98–1.26)
same,Accumulation ratio (day 15/day 1) AUC0–168h,[2]; 50 mg q.w. for 3 weeks,1.03 (0.97–1.09)
same,Accumulation ratio (day 15/day 1) Cmax,[2]; 50 mg q.w. for 3 weeks,1.21 (1.02–1.43)
same,Accumulation ratio (day 15/day 1) Ctrough,[2]; 50 mg q.w. for 3 weeks,1.03 (0.90–1.18)
same,"accumulation ratio (day 15/day 1) AUC0–168h, range",[2]; 1–50 mg q.w. for 3 weeks,1.03–1.35
same,"accumulation ratio (day 15/day 1) Cmax, range",[2]; 1–50 mg q.w. for 3 weeks,0.87–1.36
same,"accumulation ratio (day 15/day 1) trough plasma concentration, range",[2]; 1–50 mg q.w. for 3 weeks,0.97–1.24
same,half-life,"[2]; male, human, plasma, po, 10 mg, t½, single dose 10 mg, fed, geometric mean (%CV)",89.5 h
same,dose proportionality of AUC0–168h and trough plasma concentration,[2]; multiple dose 1–50 mg q.w.,less than dose‐proportional
same,dose proportionality of Cmax,[2]; multiple dose 1–50 mg q.w.,dose‐proportional
same,time at which steady state was reached,"[2]; multiple q.w. dosing, all doses tested",after the first dose
same,AUC0–168h geometric mean ratio (fed/fasted),"[2]; single dose 10 mg, GMR, 90% CI",0.97 (0.90–1.03)
same,AUC0–∞ geometric mean ratio (fed/fasted),"[2]; single dose 10 mg, GMR, 90% CI",1.03 (0.96–1.11)
same,C168h geometric mean ratio (fed/fasted),"[2]; single dose 10 mg, GMR, 90% CI",1.13 (0.93–1.37)
same,Cmax geometric mean ratio (fed/fasted),"[2]; single dose 10 mg, GMR, 90% CI",0.75 (0.65–0.86)
same,"dose proportionality of AUC0–∞, AUC0–168h and Cmax",[2]; single dose 5–100 mg,approximately dose‐proportional
same,dose proportionality of C168h,[2]; single dose 5–100 mg,less than dose‐proportional
same,substrate of drug transporter OCT2,OCT2,not a substrate
same,CL renal,"Urine pharmacokinetics; urine and plasma, oral",50 to 68 mL/min
same,CL renal,"Urine pharmacokinetics; urine, po",38.3 mL/min
same,substrate of drug transporter OAT1,OAT1,not a substrate
same,permeability,[3],high permeability
same,free fraction of omarigliptin in humans,[4],56–76%
same,Emax value,plasma DPP‐4 activity [5],96.5 % inhibition
same,estimated 80% effective concentration,plasma DPP‐4 activity [5],11.4 nmol
same,enhancement of post‐meal active glucagon‐like peptide‐1,[6],approximately twofold
same,"percent inhibition of DPP‐4 activity from baseline at 168 h, range","plasma DPP‐4 activity [7]; 1–50 mg q.w., after 3 weeks dosing",51.3–90.2%
same,"DPP-4 percent inhibition from baseline, LS mean (95% CI)",plasma DPP‐4 activity [7]; [9],51.33 (29.67–66.32) %
same,"DPP-4 percent inhibition, difference from placebo, difference in LS means (90% CI)",plasma DPP‐4 activity [7]; [9],42.48 (31.06–54.19) %
same,"DPP-4 percent inhibition from baseline, LS mean (95% CI)",plasma DPP‐4 activity [7]; [10],83.26 (77.03–87.80) %
same,"DPP-4 percent inhibition, difference from placebo, difference in LS means (90% CI)",plasma DPP‐4 activity [7]; [10],74.41 (65.73–83.59) %
same,"DPP-4 percent inhibition from baseline, LS mean (95% CI)",plasma DPP‐4 activity [7]; [11],87.52 (83.55–90.53) %
same,"DPP-4 percent inhibition, difference from placebo, difference in LS means (90% CI)",plasma DPP‐4 activity [7]; [11],78.67 (70.36–87.51) %
same,"DPP-4 percent inhibition from baseline, LS mean (95% CI)",plasma DPP‐4 activity [7]; [12],90.23 (86.59–92.88) %
same,"DPP-4 percent inhibition, difference from placebo, difference in LS means (90% CI)",plasma DPP‐4 activity [7]; [12],81.37 (73.30–90.00) %
same,"DPP-4 percent inhibition from baseline, LS mean (95% CI)",plasma DPP‐4 activity [7]; single dose 5 mg,79.20 (76.17–81.85) %
same,"DPP-4 percent inhibition, difference from placebo, difference in LS means (90% CI)",plasma DPP‐4 activity [7]; single dose 5 mg,87.89 (80.96–95.09) %
same,"DPP-4 percent inhibition from baseline, LS mean (95% CI)",plasma DPP‐4 activity [7]; single dose 10 mg (fasted),77.39 (74.14–80.24) %
same,"DPP-4 percent inhibition, difference from placebo, difference in LS means (90% CI)",plasma DPP‐4 activity [7]; single dose 10 mg (fasted),86.09 (79.05–93.38) %
same,"DPP-4 percent inhibition from baseline, LS mean (95% CI)",plasma DPP‐4 activity [7]; single dose 10 mg (fed),73.90 (70.14–77.18) %
same,"DPP-4 percent inhibition, difference from placebo, difference in LS means (90% CI)",plasma DPP‐4 activity [7]; single dose 10 mg (fed),82.59 (75.36–90.06) %
same,"DPP-4 percent inhibition from baseline, LS mean (95% CI)",plasma DPP‐4 activity [7]; single dose 25 mg,85.97 (83.66–87.95) %
same,"DPP-4 percent inhibition, difference from placebo, difference in LS means (90% CI)",plasma DPP‐4 activity [7]; single dose 25 mg,94.66 (88.11–101.49) %
same,"DPP-4 percent inhibition from baseline, LS mean (95% CI)",plasma DPP‐4 activity [7]; single dose 50 mg,86.76 (84.59–88.63) %
same,"DPP-4 percent inhibition, difference from placebo, difference in LS means (90% CI)",plasma DPP‐4 activity [7]; single dose 50 mg,95.45 (88.95–102.25) %
same,"DPP-4 percent inhibition from baseline, LS mean (95% CI)",plasma DPP‐4 activity [7]; single dose 100 mg,94.01 (93.03–94.85) %
same,"DPP-4 percent inhibition, difference from placebo, difference in LS means (90% CI)",plasma DPP‐4 activity [7]; single dose 100 mg,102.70 (96.60–109.11) %
same,inhibition from baseline of DPP‐4 activity maintained for 168 h,plasma DPP‐4 activity [7]; single and multiple q.w. administration at a dose of 25 mg or higher,Greater than 80%
same,substrate of drug transporter OAT3,OAT3,not a substrate
same,drug‐related clinical adverse events after omarigliptin,"[8]; part 1, single dosing",five
same,drug‐related adverse events,"[8]; part 2, multiple dosing",Eight
same,total clinical adverse events,"[8]; part 2, multiple dosing, nine participants",13
same,adverse events of hypoglycemia,[8]; [13],no adverse events of hypoglycemia
same,serious clinical or laboratory adverse events,[8]; [13],"no serious clinical or laboratory adverse events; also recorded: No deaths, serious adverse events or laboratory adverse events were reported"
same,tolerability,[8]; [13],well tolerated
same,adverse events of hypoglycemia,[8]; [14],no hypoglycemia being reported
same,tolerability,[8]; [14],generally well tolerated
same,"changes from baseline in laboratory, vital signs, glucose monitoring or ECG parameters",[8]; whole study,"no clinically significant, consistent treatment‐related or dose‐related changes from baseline"
same,discontinuation because of an adverse event,[8]; whole study,no participants were discontinued
same,intensity of adverse events,"[8]; whole study, all resolved by the end of the study",mild or moderate intensity
